Assay results taken from ChEMBL document CHEMBL1687818, “Mechanistic studies of the inactivation of TEM-1 and P99 by NXL104, a novel non-beta-lactam beta-lactamase inhibitor” (Antimicrob Agents Chemother, 2010).

Key:
[1] = Inhibition of beta-lactamase TEM-1 assessed as inactivation rate constant by spectrophotometry
Procedure, shortened: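 Reporter-substrate method at 37°C: purified TEM-1 at 0.25 nM was added to 100 µM nitrocefin plus inhibitor at various concentrations, and hydrolysis was followed at 485 nm for 60 s. kobs was taken from the time courses, and K and k2 came from a plot of [I]/kobs against [I]. Means of at least two independent experiments.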

[2] = Inhibition of beta-lactamase TEM-1 assessed as inactivation rate constant for longer incubation time yield of enzyme by spectrophotometry

In the case of `NC(=O)[C@@H]1CC[C@@H]2CN1C(=O)N2OS(=O)(=O)O` (relative stereo), the Activity [1] is reported as 0.11 s⁻¹.
Molecule `O=C(O)[C@H]1/C(=C/CO)O[C@@H]2CC(=O)N21` has an Activity [2] of 0.03 s⁻¹.
Work on `C[C@]1(Cn2ccnn2)[C@H](C(=O)O)N2C(=O)C[C@H]2S1(=O)=O` yielded an Activity [2] of 0.02 s⁻¹.
